Test results as given in ChEMBL document CHEMBL1932958, “Analogs of pentamidine as potential anti-Pneumocystis chemotherapeutics” (Eur J Med Chem, 2012).

Experiments:
Pneumocystis carinii = assay: Antipneumocystis activity against Pneumocystis carinii assessed as reduction of ATP level after 72 hrs by bioluminescent assay; type: functional, organism-based
How it was run: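 P. carinii from corticosteroid-immunosuppressed male CD rat lungs (methylprednisolone 20 mg/kg weekly, inoculated intratracheally or intranasally), cryopreserved, thawed at 37°C, 5 × 10^7 nuclei/ml in RPMI-1640 with 20% calf serum; 5% CO2, 37 °C. Screened at 100 µg/ml; titrated if ATP fell ≥50%. ATPlite luciferin-luciferase luminescence at 72 h; triplicate wells, 3 assays, two batches; IC50 by linear regression of % ATP decrease vs log concentration.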

[1] = Cytotoxicity against rat L2 cells; type: cell-based
A549 = assay: Cytotoxicity against human A549 cells; type: cell-based

COc1cc(C(=N)N)cc(OC)c1OCCCCCOc1c(OC)cc(C(=N)N)cc1OC.Cl.Cl
IC50 (Pneumocystis carinii): 3 µM | IC50 [1]: 17.8 µg/mL | IC50 (A549): > 100 µg/mL

Cl.Cl.N=C(N)c1ccc(OCCSCCOc2ccc(C(=N)N)cc2)cc1
IC50 (Pneumocystis carinii): 1.18 µM | IC50 [1]: > 100 µg/mL | IC50 (A549): > 100 µg/mL

COc1cc(C(=N)N)ccc1OCCN(C)CCOc1ccc(C(=N)N)cc1OC.Cl.Cl
IC50 (Pneumocystis carinii): 3.41 µM | IC50 [1]: > 100 µg/mL | IC50 (A549): > 100 µg/mL

Cl.Cl.N=C(N)c1ccc(OCCOCCOc2ccc(C(=N)N)cc2)cc1
IC50 (Pneumocystis carinii): 2.13 µM | IC50 [1]: > 100 µg/mL | IC50 (A549): > 100 µg/mL

COc1cc(C(=N)N)ccc1OCCN(CCOc1ccc(C(=N)N)cc1OC)S(=O)(=O)c1ccccc1.Cl.Cl
IC50 (Pneumocystis carinii): 2.66 µM | IC50 [1]: > 100 µg/mL | IC50 (A549): > 100 µg/mL

COc1cc(C(=N)N)cc(OC)c1OCCOCCOc1c(OC)cc(C(=N)N)cc1OC.Cl.Cl
IC50 (Pneumocystis carinii): 13 µM | IC50 [1]: > 100 µg/mL | IC50 (A549): > 100 µg/mL

Cl.Cl.N=C(N)c1ccc(NCCOCCNc2ccc(C(=N)N)cc2)cc1
IC50 (Pneumocystis carinii): 1.11 µM | IC50 [1]: 36.9 µg/mL | IC50 (A549): > 100 µg/mL

Cl.Cl.N=C(N)c1ccc(C(=O)NCCCCNC(=O)c2ccc(C(=N)N)cc2)cc1
IC50 (Pneumocystis carinii): 3.58 µM | IC50 [1]: > 100 µg/mL | IC50 (A549): > 100 µg/mL

Cl.Cl.N=C(N)c1ccc(C(=O)NCCCCCCNC(=O)c2ccc(C(=N)N)cc2)cc1
IC50 (Pneumocystis carinii): 9.15 µM | IC50 [1]: > 100 µg/mL | IC50 (A549): > 100 µg/mL

Cl.Cl.N=C(N)c1ccc(C(=O)NCCCCCNC(=O)c2ccc(C(=N)N)cc2)cc1
IC50 (Pneumocystis carinii): 14.3 µM | IC50 [1]: > 100 µg/mL | IC50 (A549): > 100 µg/mL

CN(CCOc1ccc(C(=N)N)cc1)CCOc1ccc(C(=N)N)cc1.Cl.Cl
IC50 (Pneumocystis carinii): 1.73 µM | IC50 [1]: > 100 µg/mL | IC50 (A549): > 100 µg/mL

COc1cc(C(=N)N)cc(OC)c1OCCN(CCOc1c(OC)cc(C(=N)N)cc1OC)S(=O)(=O)c1ccc(N)cc1.Cl.Cl
IC50 (Pneumocystis carinii): 4.16 µM | IC50 [1]: > 100 µg/mL | IC50 (A549): > 100 µg/mL

COc1cc(C(=N)N)ccc1OCCOCCOc1ccc(C(=N)N)cc1OC.Cl.Cl
IC50 (Pneumocystis carinii): 4.21 µM | IC50 [1]: > 100 µg/mL | IC50 (A549): > 100 µg/mL

Cl.Cl.N=C(N)c1ccc(OCCN(CCOc2ccc(C(=N)N)cc2)S(=O)(=O)c2ccccc2)cc1
IC50 (Pneumocystis carinii): 1.33 µM | IC50 [1]: > 100 µg/mL | IC50 (A549): > 100 µg/mL

COc1cc(C(=N)N)cc(OC)c1OCCN(C)CCOc1c(OC)cc(C(=N)N)cc1OC.Cl.Cl
IC50 (Pneumocystis carinii): 6.26 µM | IC50 [1]: > 100 µg/mL | IC50 (A549): > 100 µg/mL

COc1cc(C(=N)N)cc(OC)c1OCCN(CCOc1c(OC)cc(C(=N)N)cc1OC)S(=O)(=O)c1ccccc1.Cl.Cl
IC50 (Pneumocystis carinii): 4.4 µM | IC50 [1]: > 100 µg/mL | IC50 (A549): > 100 µg/mL

COc1cc(C(=N)N)ccc1OCCN(CCOc1ccc(C(=N)N)cc1OC)S(=O)(=O)c1ccc(NC(C)=O)cc1.Cl.Cl
IC50 (Pneumocystis carinii): 3.71 µM | IC50 [1]: > 100 µg/mL | IC50 (A549): > 100 µg/mL

CN(CCCCCN(C)c1ccc(C(=N)N)cc1)c1ccc(C(=N)N)cc1.Cl.Cl
IC50 (Pneumocystis carinii): 1.99 µM | IC50 [1]: 47.1 µg/mL | IC50 (A549): > 100 µg/mL

Cl.Cl.N=C(N)c1ccc(C(=O)NCCCNC(=O)c2ccc(C(=N)N)cc2)cc1
IC50 (Pneumocystis carinii): 2.99 µM | IC50 [1]: > 100 µg/mL | IC50 (A549): > 100 µg/mL
